Assay results: ChEMBL document CHEMBL1142158, “Antibacterial activity and mechanism of action of a novel anilinouracil-fluoroquinolone hybrid compound” (Antimicrob Agents Chemother, 2007)
Values after ≈ are worked out from the molar mass of the structure shown. Active and inactive are the calls of the source. The calls are words filed in the database; no cut-off is given here.

Assays:
[1] = Inhibition of Bacillus subtilis gyrase
[2] = Inhibition of Bacillus subtilis topoisomerase 4
[3] = tested on: Streptococcus pneumoniae; experiment: Antibacterial activity against penicillin-resistant Streptococcus pneumoniae 700677; assay type: functional
Procedure, shortened: (§1)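 Streptococci tested by CLSI broth microdilution in Mueller-Hinton broth with 5% defibrinated horse blood, log-phase inoculum at 1 x 10^5 CFU/ml. Incubated 37°C with shaking, 16 to 20 h, in 5% humidified CO2. Compounds at 1% DMSO final. MIC is the lowest concentration without growth by OD600. Quadruplicate; highest MIC reported.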

[4] = tested on: Streptococcus pneumoniae; experiment: Antibacterial activity against penicillin-resistant Streptococcus pneumoniae 700670; assay type: functional; procedure, shortened: as §1
[5] = tested on: Staphylococcus aureus; experiment: Antibacterial activity against mupirocin-sensitive Staphylococcus aureus 2529; assay type: functional
[6] = tested on: Pseudomonas aeruginosa; experiment: Antibacterial activity against Pseudomonas aeruginosa 27853; assay type: functional
[7] = tested on: Stenotrophomonas maltophilia; experiment: Antibacterial activity against Stenotrophomonas maltophilia 13637; assay type: functional
[8] = tested on: Staphylococcus aureus; experiment: Antibacterial activity against methicillin-resistant Staphylococcus aureus 1123; assay type: functional
Procedure, shortened: (§2)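 Broth microdilution per CLSI with modified incubation. Log-phase cultures in cation-adjusted Mueller-Hinton broth, seeded at 1 x 10^5 CFU/ml. Compounds from DMSO stocks, 1% DMSO final. Incubated 37°C, 16 to 20 h, shaken. Growth read as OD600. MIC is the lowest concentration with no apparent growth. Run in quadruplicate; highest value reported.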

[9] = tested on: Bacillus subtilis; experiment: Inhibition of protein synthesis in Bacillus subtilis BD54; assay type: functional, organism-based
Procedure, shortened: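 Log-phase B. subtilis BD54 in C plus 50 medium; compound in DMSO (5x or 1x MIC) and L-[4,5-3H]leucine added together at time zero; samples taken at intervals. Protein synthesis measured as TCA-precipitable radioactivity, compared with diluent-control incorporation.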

[10] = tested on: Streptococcus pneumoniae; experiment: Antibacterial activity against penicillin-resistant Streptococcus pneumoniae 700673; assay type: functional; procedure, shortened: as §1
[11] = tested on: Enterococcus faecium; experiment: Antibacterial activity against vancomycin-resistant Enterococcus faecium 1644; assay type: functional; procedure, shortened: as §2
[12] = tested on: Staphylococcus aureus; experiment: Antibacterial activity against Staphylococcus aureus 25923; assay type: functional; procedure, shortened: as §2
[13] = tested on: Streptococcus pyogenes; experiment: Antibacterial activity against Streptococcus pyogenes 12344; assay type: functional
[14] = tested on: Staphylococcus aureus; experiment: Antibacterial activity against ciprofloxacin-resistant Staphylococcus aureus Smith; assay type: functional; procedure, shortened: as §2
[15] = tested on: Bacillus subtilis; experiment: Inhibition of DNA synthesis in Bacillus subtilis BD54; assay type: functional, organism-based
Procedure, shortened: (§3)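 B. subtilis BD54 grown to log phase in C plus 50 medium; compound in DMSO added with [8-3H]adenine at time zero, at 5x or 1x MIC; samples over time. DNA = alkali-insensitive TCA-insoluble label; RNA = total TCA-insoluble minus DNA. Effect judged against diluent-control incorporation.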

[16] = tested on: Enterococcus faecium; experiment: Antibacterial activity against vancomycin and linezolid-resistant Enterococcus faecium F118; assay type: functional; procedure, shortened: as §2
[17] = tested on: Staphylococcus aureus; experiment: Antibacterial activity against Staphylococcus aureus Smith in presence of 10% FCS; assay type: functional
[18] = tested on: Streptococcus pneumoniae; experiment: Antibacterial activity against penicillin-resistant Streptococcus pneumoniae 700674; assay type: functional; procedure, shortened: as §1
[19] = tested on: Bacillus anthracis; experiment: Antibacterial activity against Bacillus anthracis Sterne; assay type: functional
[20] = tested on: Enterococcus faecium; experiment: Antibacterial activity against Enterococcus faecium 19434; assay type: functional; procedure, shortened: as §2
[21] = tested on: Enterococcus faecalis; experiment: Antibacterial activity against vancomycin-resistant Enterococcus faecalis 51575; assay type: functional; procedure, shortened: as §2
[22] = tested on: Streptococcus pneumoniae; experiment: Antibacterial activity against penicillin-resistant Streptococcus pneumoniae 700671; assay type: functional; procedure, shortened: as §1
[23] = tested on: Staphylococcus aureus; experiment: Antibacterial activity against Staphylococcus aureus Smith 13709; assay type: functional; procedure, shortened: as §2
[24] = tested on: Bacillus subtilis; experiment: Inhibition of RNA synthesis in Bacillus subtilis BD54; assay type: functional, organism-based; procedure, shortened: as §3
[25] = tested on: Bacillus cereus; experiment: Antibacterial activity against Bacillus cereus 6464; assay type: functional
[26] = tested on: Staphylococcus aureus; experiment: Antibacterial activity against HB-EMAU-resistant Staphylococcus aureus Smith; assay type: functional; procedure, shortened: as §2
[27] = tested on: Enterococcus faecalis; experiment: Antibacterial activity against vancomycin-resistant Enterococcus faecalis 700802; assay type: functional; procedure, shortened: as §2
[28] = tested on: Enterococcus faecium; experiment: Antibacterial activity against vancomycin-resistant Enterococcus faecium B42762; assay type: functional; procedure, shortened: as §2
[29] = tested on: Staphylococcus aureus; experiment: Antibacterial activity against HB-EMAU-resistant and ciprofloxacin-resistant Staphylococcus aureus Smith; assay type: functional; procedure, shortened: as §2
[30] = tested on: Staphylococcus aureus; experiment: Antibacterial activity against mupirocin-resistant Staphylococcus aureus 777; assay type: functional; procedure, shortened: as §2
[31] = tested on: Streptococcus pneumoniae; experiment: Antibacterial activity against Streptococcus pneumoniae 49619; assay type: functional; procedure, shortened: as §1
[32] = tested on: Staphylococcus aureus; experiment: Antibacterial activity against methicillin-resistant Staphylococcus aureus 1094; assay type: functional; procedure, shortened: as §2
[33] = tested on: Bacillus cereus; experiment: Antibacterial activity against Bacillus cereus 4342; assay type: functional
[34] = tested on: Staphylococcus aureus; experiment: Antibacterial activity against methicillin-resistant Staphylococcus aureus 1132; assay type: functional; procedure, shortened: as §2
[35] = tested on: Escherichia coli; experiment: Antibacterial activity against Escherichia coli J53; assay type: functional
[36] = tested on: Escherichia coli; experiment: Antibacterial activity against ciprofloxacin-resistant Escherichia coli XL1-Blue; assay type: functional; procedure, shortened: as §2
[37] = tested on: Bacillus subtilis; experiment: Antibacterial activity against Bacillus subtilis BD54; assay type: functional
[38] = Cytotoxicity against human MRC5 cells; assay type: cell-based
Procedure, shortened: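 MRC-5 human diploid fibroblasts, 4 x 10^3 cells per well, exposed to compound from DMSO stock (final 1%) in minimal essential medium with 10% fetal calf serum for 72 h at 37°C beside a DMSO-only control.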

[39] = tested on: Enterococcus faecalis; experiment: Antibacterial activity against vancomycin-resistant Enterococcus faecalis 51299; assay type: functional; procedure, shortened: as §2
[40] = tested on: Bacillus thuringiensis; experiment: Antibacterial activity against Bacillus thuringiensis 10792; assay type: functional
[41] = tested on: Staphylococcus aureus; experiment: Antibacterial activity against Staphylococcus aureus 1081; assay type: functional; procedure, shortened: as §2
[42] = tested on: Enterococcus faecalis; experiment: Antibacterial activity against Enterococcus faecalis 29212; assay type: functional; procedure, shortened: as §2
[43] = tested on: Staphylococcus aureus; experiment: Antibacterial activity against methicillin-resistant Staphylococcus aureus B42876; assay type: functional; procedure, shortened: as §2
[44] = tested on: Bacillus thuringiensis; experiment: Antibacterial activity against Bacillus thuringiensis 33679; assay type: functional
[45] = tested on: Klebsiella pneumoniae; experiment: Antibacterial activity against Klebsiella pneumoniae 5657; assay type: functional
[46] = target: T1, DNA polymerase subunit gamma-1 (Homo sapiens, UniProt P54098); experiment: Inhibition of human DNA polymerase gamma
T1 sequence (P54098 whole entry): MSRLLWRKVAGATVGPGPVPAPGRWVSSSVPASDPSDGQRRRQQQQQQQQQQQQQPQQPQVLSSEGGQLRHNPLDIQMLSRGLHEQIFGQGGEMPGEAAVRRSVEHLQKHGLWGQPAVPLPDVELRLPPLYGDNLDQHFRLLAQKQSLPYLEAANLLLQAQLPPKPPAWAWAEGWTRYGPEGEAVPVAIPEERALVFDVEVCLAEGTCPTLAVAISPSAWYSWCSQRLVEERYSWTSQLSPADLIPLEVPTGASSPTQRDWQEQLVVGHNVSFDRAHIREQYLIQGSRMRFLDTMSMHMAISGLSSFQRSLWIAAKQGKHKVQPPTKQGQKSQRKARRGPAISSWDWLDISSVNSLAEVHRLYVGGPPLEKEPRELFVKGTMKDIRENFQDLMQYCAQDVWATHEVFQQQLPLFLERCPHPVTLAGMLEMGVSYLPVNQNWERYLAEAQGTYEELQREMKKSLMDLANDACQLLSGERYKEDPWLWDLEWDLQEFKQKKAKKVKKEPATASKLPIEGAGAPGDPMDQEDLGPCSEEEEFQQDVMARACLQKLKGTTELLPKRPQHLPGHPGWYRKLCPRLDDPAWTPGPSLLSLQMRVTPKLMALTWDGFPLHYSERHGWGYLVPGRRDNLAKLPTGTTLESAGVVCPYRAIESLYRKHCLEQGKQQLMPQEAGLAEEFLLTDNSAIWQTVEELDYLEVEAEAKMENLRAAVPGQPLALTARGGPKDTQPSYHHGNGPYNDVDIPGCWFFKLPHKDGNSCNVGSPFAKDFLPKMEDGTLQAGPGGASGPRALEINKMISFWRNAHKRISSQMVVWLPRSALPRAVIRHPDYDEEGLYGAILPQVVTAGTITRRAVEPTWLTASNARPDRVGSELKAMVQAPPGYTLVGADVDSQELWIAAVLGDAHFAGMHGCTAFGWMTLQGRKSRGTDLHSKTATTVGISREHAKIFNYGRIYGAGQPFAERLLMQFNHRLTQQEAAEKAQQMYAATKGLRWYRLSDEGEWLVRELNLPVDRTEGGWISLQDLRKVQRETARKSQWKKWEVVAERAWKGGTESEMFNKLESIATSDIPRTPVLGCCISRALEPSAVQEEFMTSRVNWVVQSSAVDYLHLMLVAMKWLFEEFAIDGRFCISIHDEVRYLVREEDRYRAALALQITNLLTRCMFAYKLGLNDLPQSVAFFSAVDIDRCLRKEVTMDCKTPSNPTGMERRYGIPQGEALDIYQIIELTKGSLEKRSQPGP
Procedure, shortened: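 Calf thymus pol alpha or human pol gamma, 0.025 to 0.06 U, added to compound dilutions in reaction mixture; 25 min at 37°C; stopped with ice-cold 10% TCA/10 mM pyrophosphate; precipitated [3H]DNA collected on filters and counted. Ki values for dGTP-competitive inhibitors obtained by truncated assay lacking dGTP.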

CCn1cc(C(=O)O)c(=O)c2ccc(C)nc21 [NALIDIXIC ACID]
IC50 [1]: 149 µM
IC50 [2]: 1090 µM

CCc1cc(Nc2cc(=O)n(CCCCO)c(=O)[nH]2)ccc1C
MIC [3]: 2.5 µg/mL (≈ 7.88 µM)
MIC [4]: 5 µg/mL (≈ 15.8 µM)
MIC [5]: 20 µg/mL (≈ 63 µM)
MIC [6]: > 80 µg/mL
MIC [7]: > 80 µg/mL
MIC [8]: 5 µg/mL (≈ 15.8 µM)
Activity [9]: inactive
MIC [10]: 2.5 µg/mL (≈ 7.88 µM)
MIC [11]: 2.5 µg/mL (≈ 7.88 µM)
MIC [12]: 5 µg/mL (≈ 15.8 µM)
MIC [13]: 1.25 µg/mL (≈ 3.94 µM)
MIC [14]: 5 µg/mL (≈ 15.8 µM)
Activity [15]: Active
MIC [16]: 10 µg/mL (≈ 31.5 µM)
MIC [17]: 20 µg/mL
MIC [18]: 5 µg/mL (≈ 15.8 µM)
MIC [19]: 2.5 µg/mL (≈ 7.88 µM)
MIC [20]: 5 µg/mL (≈ 15.8 µM)
MIC [21]: 5 µg/mL (≈ 15.8 µM)
MIC [22]: 2.5 µg/mL (≈ 7.88 µM)
MIC [23]: 5 µg/mL (≈ 15.8 µM)
Activity [24]: inactive
MIC [25]: 1.25 µg/mL (≈ 3.94 µM)
IC50 [1]: > 500 µM
MIC [26]: > 80 µg/mL
MIC [27]: 5 µg/mL (≈ 15.8 µM)
MIC [28]: 5 µg/mL (≈ 15.8 µM)
MIC [29]: > 80 µg/mL
MIC [30]: 10 µg/mL (≈ 31.5 µM)
MIC [31]: 2.5 µg/mL (≈ 7.88 µM)
MIC [32]: 5 µg/mL (≈ 15.8 µM)
MIC [33]: 1.25 µg/mL (≈ 3.94 µM)
MIC [34]: 5 µg/mL (≈ 15.8 µM)
MIC [35]: > 80 µg/mL
MIC [36]: > 80 µg/mL
MIC [37]: 1.25 µg/mL (≈ 3.94 µM)
CC50 [38]: 46 µg/mL (≈ 145 µM)
MIC [39]: 5 µg/mL (≈ 15.8 µM)
MIC [40]: 1.25 µg/mL (≈ 3.94 µM)
MIC [41]: 5 µg/mL (≈ 15.8 µM)
MIC [42]: 5 µg/mL (≈ 15.8 µM)
MIC [43]: 5 µg/mL (≈ 15.8 µM)
MIC [44]: 2.5 µg/mL (≈ 7.88 µM)
IC50 [2]: > 500 µM
MIC [45]: > 80 µg/mL
Ki [46]: > 1010 µM
